Where a SMILES comes first, the peptide text is derived from it. [ ]: non-standard residue; d: D form. dPhe(4-NHCONH2) = NC(=O)Nc1ccc(C[C@@H](N)C(=O)O)cc1; Phe(4-NHCONH2) = NC(=O)Nc1ccc(C[C@H](N)C(=O)O)cc1; dPhe(4-Cl) = N[C@H](Cc1ccc(Cl)cc1)C(=O)O; d2Nal = N[C@H](Cc1ccc2ccccc2c1)C(=O)O; Lys(iPr) = CC(C)NCCCC[C@H](N)C(=O)O; d3Pal = N[C@H](Cc1cccnc1)C(=O)O
Assays:
Rattus norvegicus [1] = species: Rattus norvegicus; test: Compound was tested for inhibition of Leutenizing hormone release at 24 hours (short duration) in castrated male rat assay; type: functional; parameters: concentration or dose not given beside the values
Method in brief: (§1)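 Male Sprague-Dawley rats (180-200 g), castrated under ether 10 days earlier, 5 per group. 50 µg/rat given sc in 100 µL 40 mM phosphate buffer with 0.1% BSA and 0.6% DMSO; acyline run as internal standard. Tail blood taken predose and at 24, 48, 72, 96 (sometimes 120) h; plasma LH by RIA. Duration classed by >80% LH inhibition at each time.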

[2] = biological target: T1, Gonadotropin-releasing hormone receptor (Homo sapiens, UniProt P30968); test: Antagonism of human GnHR receptor, determined in a reporter gene assay in HEK293 cells; type: functional, cell-based
T1 sequence (P30968 whole entry): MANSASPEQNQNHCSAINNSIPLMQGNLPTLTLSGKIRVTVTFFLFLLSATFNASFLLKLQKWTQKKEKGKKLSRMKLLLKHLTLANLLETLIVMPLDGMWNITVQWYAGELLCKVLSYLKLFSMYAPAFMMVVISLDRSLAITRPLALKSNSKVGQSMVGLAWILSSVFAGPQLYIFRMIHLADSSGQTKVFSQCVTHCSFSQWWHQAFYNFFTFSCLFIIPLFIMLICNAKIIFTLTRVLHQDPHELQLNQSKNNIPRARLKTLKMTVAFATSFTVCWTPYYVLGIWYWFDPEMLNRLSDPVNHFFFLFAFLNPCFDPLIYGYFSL
Method in brief: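 HEK293 cells stably expressing cloned human GnRH receptor plus luciferase reporter under LH alpha subunit promoter, plated 24 h before assay. Compound in 1% DMSO added 10 min at 37 °C, then GnRH at 3 nM final; 5 h incubation, luciferase luminescence read. Six concentrations in duplicate; blank-subtracted cps as % of GnRH control; mean of two determinations.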

Rattus norvegicus [3] = species: Rattus norvegicus; test: Compound was tested for histamine release at a concentration of 10 ug/mL; type: functional
Method in brief: (§2)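 Sprague-Dawley rat peritoneal mast cells, Percoll-purified, in heparinized balanced salt solution with albumin, pH 7.2. Cells exposed to compound or vehicle for 2 min at 37 °C. Supernatant histamine measured spectrofluorometrically after o-phthalaldehyde derivatization; pellets lysed for retained histamine. Reported as % of total histamine released, corrected for spontaneous release in vehicle.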

Rattus norvegicus [4] = species: Rattus norvegicus; test: Compound was tested for inhibition of Leutenizing hormone release at 72 hours (long duration) in castrated male rat assay; type: functional; parameters: concentration or dose not given beside the values; method in brief: as §1
Rattus norvegicus [5] = species: Rattus norvegicus; test: Compound was tested for histamine release at a concentration of 30 ug/mL; type: functional; method in brief: as §2
Rattus norvegicus [6] = species: Rattus norvegicus; test: Compound was tested for histamine release at a concentration of 100 ug/mL; type: functional; method in brief: as §2
[7] = biological target: T1, Gonadotropin-releasing hormone receptor; test: Competitive antagonism of GnRH-induced response in the reporter gene assay; type: functional; conditions: read-out: pA2 (converted)
Method in brief: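 Same HEK293 human GnRH receptor luciferase reporter cells. Seven-point GnRH curve (10 µM to 10 pM final) run in duplicate without or with four to five increasing compound concentrations (10 min preincubation, 37 °C), then 5 h and luminescence. GnRH EC50 at each level by four-parameter logistic fit, giving pA2; mean of two determinations in duplicate.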

Rattus norvegicus [8] = species: Rattus norvegicus; test: Compound was tested for inhibition of Leutenizing hormone release at 96 hours (very long duration) in castrated male rat assay; type: functional; parameters: concentration or dose not given beside the values; method in brief: as §1
Rattus norvegicus [9] = species: Rattus norvegicus; test: Compound was tested for histamine release at a concentration of 300 ug/mL; type: functional; method in brief: as §2

| Structure (SMILES) | Inhibition (Rattus norvegicus [1]) | IC50 [2] | HR (Rattus norvegicus [5]) | HR (Rattus norvegicus [6]) | other results |
| --- | --- | --- | --- | --- | --- |
| COc1ccc(NC(=O)NC[C@H](NC(=O)[C@H](CO)NC(=O)[C@@H](Cc2cccnc2)NC(=O)[C@@H](Cc2ccc(Cl)cc2)NC(=O)[C@@H](Cc2ccc3ccccc3c2)NC(C)=O)C(=O)N[C@H](Cc2ccc(NC(C)=O)cc2)C(=O)N[C@@H](CC(C)C)C(=O)N[C@@H](CCCCNC(C)C)C(=O)N2CCC[C@H]2C(=O)N[C@H](C)C(N)=O)cc1 | >80% | – | – | – | – |
| CC(=O)Nc1ccc(C[C@@H](NC(=O)[C@H](CNC(N)=O)NC(=O)[C@H](CO)NC(=O)[C@@H](Cc2cccnc2)NC(=O)[C@@H](Cc2ccc(Cl)cc2)NC(=O)[C@@H](Cc2ccc3ccccc3c2)NC(C)=O)C(=O)N[C@@H](CC(C)C)C(=O)N[C@@H](CCCCNC(C)C)C(=O)N2CCC[C@H]2C(=O)N[C@H](C)C(N)=O)cc1 | >80% | – | – | – | – |
| CC(=O)Nc1ccc(C[C@@H](NC(=O)[C@H](Cc2ccc(NC(=O)c3cnc(O)nc3O)cc2)NC(=O)[C@H](CO)NC(=O)[C@@H](Cc2cccnc2)NC(=O)[C@@H](Cc2ccc(Cl)cc2)NC(=O)[C@@H](Cc2ccc3ccccc3c2)NC(C)=O)C(=O)N[C@@H](CC(C)C)C(=O)N[C@@H](CCCCNC(C)C)C(=O)N2CCC[C@H]2C(=O)N[C@H](C)C(N)=O)cc1 | >80% | 8.2 nM | – | – | – |
| CCNC(=O)NC[C@H](NC(=O)[C@H](CO)NC(=O)[C@@H](Cc1cccnc1)NC(=O)[C@@H](Cc1ccc(Cl)cc1)NC(=O)[C@@H](Cc1ccc2ccccc2c1)NC(C)=O)C(=O)N[C@H](Cc1ccc(NC(C)=O)cc1)C(=O)N[C@@H](CC(C)C)C(=O)N[C@@H](CCCCNC(C)C)C(=O)N1CCC[C@H]1C(=O)N[C@H](C)C(N)=O | >80% | – | – | – | – |
| CC(=O)N[C@H](Cc1ccc2ccccc2c1)C(=O)N[C@H](Cc1ccc(Cl)cc1)C(=O)N[C@H](Cc1cccnc1)C(=O)N[C@@H](CO)C(=O)N[C@@H](Cc1ccc(NC(N)=O)cc1)C(=O)N[C@H](Cc1ccc(NC(N)=O)cc1)C(=O)N[C@@H](CC(C)C)C(=O)N[C@@H](CCCCNC(C)C)C(=O)N1CCC[C@H]1C(=O)N[C@H](C)C(N)=O (Ac-[d2Nal][dPhe(4-Cl)][d3Pal]S[Phe(4-NHCONH2)][dPhe(4-NHCONH2)]L[Lys(iPr)]P[dA]-NH2) | – | 2.8 nM | 75% | 153% | HR (Rattus norvegicus [3]): <10%; Inhibition (Rattus norvegicus [4]): >80%; Kb [7]: 1.58 nM |
| CC(=O)N[C@H](Cc1ccc2ccccc2c1)C(=O)N[C@H](Cc1ccc(Cl)cc1)C(=O)N[C@H](Cc1cccnc1)C(=O)N[C@@H](CO)C(=O)N[C@@H](Cc1ccc(NC(=O)[C@@H]2CC(=O)NC(=O)N2)cc1)C(=O)N[C@H](Cc1ccc(NC(=O)[C@@H]2CC(=O)NC(=O)N2)cc1)C(=O)N[C@@H](CC(C)C)C(=O)N[C@@H](CCCCNC(C)C)C(=O)N1CCC[C@H]1C(=O)N[C@H](C)C(N)=O | – | – | <10% | 11% | Inhibition (Rattus norvegicus [4]): >80% |
| CC(=O)N[C@H](Cc1ccc2ccccc2c1)C(=O)N[C@H](Cc1ccc(Cl)cc1)C(=O)N[C@H](Cc1cccnc1)C(=O)N[C@@H](CO)C(=O)N[C@@H](Cc1ccc(NC(=O)[C@@H]2CC(=O)NC(=O)N2)cc1)C(=O)N[C@H](Cc1cccnc1)C(=O)N[C@@H](CC(C)C)C(=O)N[C@@H](CCCCNC(C)C)C(=O)N1CCC[C@H]1C(=O)N[C@H](C)C(N)=O | – | – | – | 68% | Inhibition (Rattus norvegicus [8]): >80%; HR (Rattus norvegicus [9]): 62% |
| CC(=O)N[C@H](Cc1ccc2ccccc2c1)C(=O)N[C@H](Cc1ccc(Cl)cc1)C(=O)N[C@H](Cc1cccnc1)C(=O)N[C@@H](CO)C(=O)N[C@@H](Cc1ccc(NC(=O)[C@@H]2CC(=O)NC(=O)N2)cc1)C(=O)N[C@H](Cc1ccc2ccccc2c1)C(=O)N[C@@H](CC(C)C)C(=O)N[C@@H](CCCCNC(C)C)C(=O)N1CCC[C@H]1C(=O)N[C@H](C)C(N)=O | >80% | – | – | – | – |
| CC(=O)Nc1ccc(C[C@@H](NC(=O)[C@H](Cc2ccc(NC(=O)[C@@H]3CC(=O)NC(=O)N3)cc2)N(C)C(=O)[C@H](CO)NC(=O)[C@@H](Cc2cccnc2)NC(=O)[C@@H](Cc2ccc(Cl)cc2)NC(=O)[C@@H](Cc2ccc3ccccc3c2)NC(C)=O)C(=O)N[C@@H](CC(C)C)C(=O)N[C@@H](CCCCNC(C)C)C(=O)N2CCC[C@H]2C(=O)N[C@H](C)C(N)=O)cc1 | >80% | 8.1 nM | 50% | 124% | Kb [7]: 0.794 nM |
